The list is not random: actives were taken first. Their share in the collection is about 1.7%.
HNF4A DNA FP: change in binding of human HNF4A to DNA, primary screen, biochemical, fluorescence polarization, FITC-DNA; 1 h; activity change, % at 10 µM; actives 0.3% (n = 360,000); in the data active = activity change above about 30%, passing the limit was not always enough
IDE cell inh: human IDE inhibitors in live cells, primary screen, fluorescence polarization, HEK cells, FAbetaB substrate; AID 434962, 2010; actives 0.41% (n = 320,000); FAbetaB cleavage; Insulin-degrading enzyme (Homo sapiens), P14735; inhibition, % at 5.59 µM;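 active = percent inhibition above the average of all tested compounds plus 3 SD, set per screening campaign, cut at about 16% in these data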;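 note: IDE supplied by intact live HEK cells; FP after avidin binding of uncleaved biotin substrate so inhibition keeps polarization high; 0% = DMSO wells and 100% = 60 µM reference IDE inhibitor Ii1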
Rpn11 inh: Rpn11 (PSMD14) deubiquitinase inhibitors, primary screen, biochemical, fluorescence polarization, uHTS; actives 0.59% (n = 360,000); human 26S proteasome, Ub4-pepOG fluorescence polarization; 20S core pre-blocked with epoxomicin; inhibition, % at 20 µM; 26S proteasome non-ATPase regulatory subunit 14 (Homo sapiens), O00487; AID 588493, 2011;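 active = inhibition at 20 µM, scaled to each plate's controls, above about 33%, limit read from the data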
TPT1 inhibitor: Candida albicans TPT1 enzyme inhibitors, primary screen, biochemical, fluorescence polarization. recombinant caTPT1, FP RNA substrate dephosphorylation. inhibition, % at 5 µM. tRNA 2'-phosphotransferase TPT1 (Candida albicans SC5314). actives 0.81% (n = 300,000);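 active = inhibition above the mean of all tested compounds plus 3 SD, set per screening campaign, cut at about 24% in these data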;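 note: plate controls were DMSO alone for no effect and ferristatin control at 100 nM for full effect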
IDE cell activ: human IDE activators in live cells, primary screen, fluorescence polarization, HEK cells, FAbeta-B substrate; FAbeta-B cleavage; 0% vehicle, 100% cell-free pure enzyme wells; activation, % at 5.96 µM; actives 0.073% (n = 340,000);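 active = activation above the mean of all tested compounds plus 3 SD, set per screening campaign, cut at about 17% in these data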
CSN deneddyl inh: inhibitors of CSN-mediated cullin deneddylation, primary screen, biochemical, fluorescence polarization, uHTS. COP9 signalosome complex subunit 5 (Homo sapiens), Q92905. Purified CSN, SCF-Nedd8-OG deneddylation. inhibition, % at 12.5 µM. actives 0.38% (n = 360,000);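 active = pattern-corrected inhibition above about 35%, with an unprinted fluorescence ratio check between 0.5 and 1.5, limit read from the data, passing the limit was not always enough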;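 note: 0% = enzyme with substrate and 100% = substrate without enzyme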
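Schedule: reaction 90 min, room temperature / Assay system: HEK293T-derived human Csn5 enzyme / Input: Csn5 at 0.24 nM final / Measure: inhibition of Csn5 cleavage, % / Control set: substrate-only high control, full reaction low control / Technique: fluorescence polarization of the substrate / Buffer or medium: Tris/NaCl/DTT buffer, pH 7.5 / Reagent: SCFSkp2-Nedd8OG substrate at 10 nM final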
caTPT1 confirm: Candida albicans TPT1 inhibitors, confirmation, biochemical, fluorescence polarization, triplicate. shares compounds with TPT1 inhibitor. recombinant caTPT1, RNase T1 coupled. inhibition, % at 5 µM. actives 74% (n = 2,400). AID 2149, 2009;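 active = inhibition above the primary screen limit, the mean inhibition of all tested compounds plus 3 SD, cut at about 25% in these data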
RNase T1 inh: RNase T1 inhibitors, counter-screen for TPT1 inhibitor project, biochemical, fluorescence polarization. actives 83% (n = 2,400). inhibition, % at 5 µM. RNase T1 cleavage, 1536-well. shares compounds with TPT1 inhibitor. AID 2153, 2009;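 active = inhibition above the solvent-only control well mean plus 3 SD, limit set per screening run, cut at about 23% in these data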;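 note: plate controls were DMSO wells with enzyme for no effect and wells without RNase T1 for full effect; inhibitors block cleavage so intact labeled substrate keeps polarization high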
CSN5 deneddyl: Csn5 deneddylation inhibitors, confirmation, biochemical, fluorescence polarization, single concentration, SCF-Nedd8OG substrate | inhibition, % at 16.6 µM | AID 720654, 2013 | Csn5 deneddylation of SCF-Nedd8OG, 90 min | actives 62% (n = 540) | shares compounds with CSN deneddyl inh; in the data active = inhibition above about 50%;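 note: 0% = DMSO with enzyme and 100% = no enzyme wells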
MMP2 cntr CSN: MMP-2 protease inhibition counter-screen, confirmation, counter-screen for CSN deneddylation inhibitor project, biochemical, fluorescence, single concentration | actives 33% (n = 540) | recombinant MMP-2, FRET substrate fluorescence, 60 min | shares compounds with CSN deneddyl inh | inhibition, % at 16.6 µM | AID 720655, 2013;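 active = corrected plate-normalized z-score of 5 or more, or -5 or less, or inhibition of 15% or more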;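 note: plate controls were DMSO wells with enzyme for no effect and buffer wells lacking MMP-2 for full effect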
Thrombin counter: thrombin (bovine) inhibition, counter-screen for CSN hits; inhibition, % at 16.6 µM; bovine thrombin cleavage of Ub4-pepOG, fluorescence polarization; AID 720656; shares compounds with CSN deneddyl inh; actives 49% (n = 540);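 active = inhibition at or above a set limit, with a fluorescence interference ratio between 0.5 and a set maximum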
HNF4A confirm: change in HNF4A binding to DNA, retest, confirmation, biochemical, fluorescence polarization, FITC-DNA. shares compounds with HNF4A DNA FP. 1 h. activity change, % at 12.5 µM. actives 99% (n = 210); call rule not given here
The depositor's hits bear a star.

O=C(O)c1ccc(/C=C/c2nc3ccccc3c(=O)n2-c2ccc(Br)cc2)cc1 was read as HNF4A DNA FP 2, IDE cell inh -1, Rpn11 inh 6, TPT1 inhibitor -1, IDE cell activ 0 and CSN deneddyl inh 3.
COc1ccc(N=Nc2c(O)[nH]c(=S)[nH]c2=O)cc1 was read as HNF4A DNA FP 80*, IDE cell inh -4, TPT1 inhibitor 60*, IDE cell activ 0, CSN deneddyl inh 58*, caTPT1 confirm 55*, RNase T1 inh 70* and HNF4A confirm 118*.
Screening COc1ccc2[nH]c3c(c2c1)CCNC3C (stereo unspecified) returned HNF4A DNA FP 3, IDE cell inh -3, Rpn11 inh 3, TPT1 inhibitor 2, IDE cell activ 1 and CSN deneddyl inh -4.
Screening CCc1ccccc1N1C(=O)NC(=O)/C(=C\c2cc(C)n(C)c2C)C1=O returned HNF4A DNA FP 2, IDE cell inh 5, Rpn11 inh 3, TPT1 inhibitor 3, IDE cell activ 6 and CSN deneddyl inh -5.
Screening COc1cc(C2(C#N)CCN(C)CC2)cc(OC)c1OC returned HNF4A DNA FP 5, Rpn11 inh 3, IDE cell activ -4 and CSN deneddyl inh 2.
CC(C)CN1Cc2cc(-c3cccc(F)c3)ccc2-n2nncc2C1 was read as HNF4A DNA FP 0, Rpn11 inh -1 and CSN deneddyl inh 9.
NC(Cc1ccccc1)c1nn[nH]n1 (stereo unspecified) was read as HNF4A DNA FP -2, Rpn11 inh 5, IDE cell activ 3 and CSN deneddyl inh -3.
CCc1ccc(N2C(=O)NC(=O)/C(=C\C=C\c3ccco3)C2=O)cc1 was read as HNF4A DNA FP 11, IDE cell inh 5, TPT1 inhibitor 58*, IDE cell activ -26, CSN deneddyl inh 86*, caTPT1 confirm 51*, RNase T1 inh 68*, CSN5 deneddyl 41, MMP2 cntr CSN 3 and Thrombin counter 11.
